Source: PMC4827638 (Preventive Nutrition and Food Science, 2016)
Marks after values point to notes of the source that are not given here.

Columns and labels:
Assay type in all cases: biochemical
[1] = OH radical scavenging activity; details: absorbance at 520 nm; triplicate
Outline: (§1)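 Absorbance endpoint assays, read on a UV-visible spectrophotometer (H2O2 assay on a microplate reader). Percent scavenging was measured across a series of sample concentrations. IC50 was taken from a graph of inhibition percentage versus sample concentration. Triplicate analyses, reported as mean±SD.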

[2] = H2O2 radical scavenging activity; details: 405 nm; triplicate
Outline: as §1

superoxide = details: xanthine-XO method, 560 nm; triplicate
Outline: as §1

NO radical = details: nitrite scavenging effect, 520 nm; triplicate
Outline: as §1

tyrosinase = assay: Tyrosinase inhibitory activity; details: L-DOPA substrate, 25°C, 2 min, pH 6.8; mean±SD
xanthine oxidase (XO) = xanthine oxidase (XO) (Bos taurus, UniProt P80457); assay: XO inhibitory activity
xanthine oxidase (XO), sequence (P80457 whole entry): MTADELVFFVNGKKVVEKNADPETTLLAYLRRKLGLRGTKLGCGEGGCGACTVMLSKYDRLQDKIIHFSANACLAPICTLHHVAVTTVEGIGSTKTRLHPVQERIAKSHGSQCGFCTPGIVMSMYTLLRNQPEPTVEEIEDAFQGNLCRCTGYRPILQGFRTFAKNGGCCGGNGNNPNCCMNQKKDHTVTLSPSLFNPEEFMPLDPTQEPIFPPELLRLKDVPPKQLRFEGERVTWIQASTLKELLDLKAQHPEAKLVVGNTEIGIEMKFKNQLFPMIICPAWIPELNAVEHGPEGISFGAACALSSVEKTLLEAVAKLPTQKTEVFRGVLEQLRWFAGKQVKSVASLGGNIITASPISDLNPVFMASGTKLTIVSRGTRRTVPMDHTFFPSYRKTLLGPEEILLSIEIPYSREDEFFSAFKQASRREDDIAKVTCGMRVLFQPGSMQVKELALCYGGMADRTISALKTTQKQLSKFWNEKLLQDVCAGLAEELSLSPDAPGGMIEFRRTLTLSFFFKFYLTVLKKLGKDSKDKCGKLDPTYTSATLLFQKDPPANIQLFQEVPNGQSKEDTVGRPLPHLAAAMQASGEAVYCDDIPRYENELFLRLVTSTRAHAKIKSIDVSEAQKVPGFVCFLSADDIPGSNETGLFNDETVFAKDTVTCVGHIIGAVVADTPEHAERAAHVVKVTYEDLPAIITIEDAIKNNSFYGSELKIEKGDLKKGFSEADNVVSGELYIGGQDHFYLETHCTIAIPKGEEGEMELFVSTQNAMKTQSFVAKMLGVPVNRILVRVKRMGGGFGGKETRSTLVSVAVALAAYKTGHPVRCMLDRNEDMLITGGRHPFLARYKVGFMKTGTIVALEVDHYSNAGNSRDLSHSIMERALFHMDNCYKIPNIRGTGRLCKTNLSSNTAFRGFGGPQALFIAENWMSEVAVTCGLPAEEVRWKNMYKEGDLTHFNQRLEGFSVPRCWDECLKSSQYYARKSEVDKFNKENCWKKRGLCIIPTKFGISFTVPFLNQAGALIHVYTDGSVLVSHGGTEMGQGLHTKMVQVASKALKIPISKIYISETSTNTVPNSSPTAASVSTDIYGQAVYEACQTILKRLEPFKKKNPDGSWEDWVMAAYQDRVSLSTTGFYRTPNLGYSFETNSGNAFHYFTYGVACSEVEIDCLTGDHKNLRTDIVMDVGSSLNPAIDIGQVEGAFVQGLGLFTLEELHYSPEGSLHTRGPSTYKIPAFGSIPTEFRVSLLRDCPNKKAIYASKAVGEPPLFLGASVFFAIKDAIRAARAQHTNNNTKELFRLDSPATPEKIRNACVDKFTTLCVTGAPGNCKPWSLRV

IC50 of OH radical scavenging activity [1] [mg/L]	IC50 of H2O2 radical scavenging activity [2] [mg/L]	IC50 of O2 radical scavenging activity (superoxide) [mg/L]	IC50 of NO radical scavenging activity (NO radical) [mg/L]	IC50 Tyrosinase inhibition (tyrosinase)	IC50 (xanthine oxidase (XO)) [µM]	Compound
92.50	12.60	65.05	81.53	101.931±2.601^a μg/mL	246	CC1=C(O)C(=O)C(C)(O)S1 (stereo not drawn) [Thiacremonone, 2,4-dihydroxy-2,5-dimethyl-thiophene-3-one]
104.93	42.42	99.43	122.64			O=C1O[C@H]([C@@H](O)CO)C(O)=C1O [ascorbic acid, Ascorbic acid]
12.93 ± 1.64	39.40 ± 0.77	84.92 ± 2.34	15.72 ± 1.22			Cc1c(C)c2c(c(C)c1O)CC[C@@](C)(CCC[C@H](C)CCC[C@H](C)CCCC(C)C)O2 [α-tocopherol]

Compound	IC50 of OH radical scavenging activity [1] [mg/L]	IC50 of H2O2 radical scavenging activity [2] [mg/L]	IC50 of O2 radical scavenging activity (superoxide) [mg/L]	IC50 of NO radical scavenging activity (NO radical) [mg/L]	IC50 Tyrosinase inhibition (tyrosinase)	IC50 (xanthine oxidase (XO)) [µM]
COc1ccc(O)c(C(C)(C)C)c1 [BHA, butylated hydroxyanisole]	37.22	22.47	68.45	40.54		
